Results taken from ChEMBL document CHEMBL4346662, “Synthesis of novel 7-azaindole derivatives containing pyridin-3-ylmethyl dithiocarbamate moiety as potent PKM2 activators and PKM2 nucleus translocation inhibitors” (Eur J Med Chem, 2019).
pIC50: −log10 of the molar value. Active and inactive are the calls of the source. No cut-off for these calls is given here.

What was measured:
[1] = biological target: T1, Pyruvate kinase PKM (Homo sapiens, UniProt P14618); assay: Activation of human recombinant His-tagged PKM2 expressed in Escherichia coli assessed as maximal activity using PEP as substrate measured at 30 sec between 3 and 6 mins in presence of […] by fluorescent pyruvate kinase-lactate dehydrogenase coupled assay relative to control
Procedure, shortened: (§1)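 Pyruvate kinase activity read by fluorescent pyruvate kinase–lactate dehydrogenase coupled assay; AC50 and maximal activation are means of at least two determinations.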
Target sequence in this assay (P14618 2-531 limits assumed): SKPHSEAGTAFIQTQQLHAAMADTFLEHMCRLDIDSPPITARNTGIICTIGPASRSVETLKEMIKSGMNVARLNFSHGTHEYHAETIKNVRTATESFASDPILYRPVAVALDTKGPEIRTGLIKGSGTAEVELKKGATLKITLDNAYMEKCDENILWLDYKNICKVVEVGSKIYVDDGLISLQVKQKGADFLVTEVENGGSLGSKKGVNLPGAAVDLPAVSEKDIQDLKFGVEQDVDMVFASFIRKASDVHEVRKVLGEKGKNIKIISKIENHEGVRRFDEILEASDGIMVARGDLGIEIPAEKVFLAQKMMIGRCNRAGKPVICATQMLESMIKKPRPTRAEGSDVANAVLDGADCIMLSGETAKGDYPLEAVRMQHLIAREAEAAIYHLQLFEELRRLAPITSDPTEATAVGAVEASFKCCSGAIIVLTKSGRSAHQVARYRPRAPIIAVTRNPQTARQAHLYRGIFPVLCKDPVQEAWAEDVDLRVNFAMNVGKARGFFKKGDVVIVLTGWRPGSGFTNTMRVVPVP

[2] = biological target: T1, Pyruvate kinase PKM; assay: Activation of human recombinant His-tagged PKM2 expressed in Escherichia coli using PEP as substrate measured at 30 sec between 3 and 6 mins in presence of […] by fluorescent pyruvate kinase-lactate dehydrogenase coupled assay; procedure, shortened: as §1
Target sequence in this assay (P14618 whole entry): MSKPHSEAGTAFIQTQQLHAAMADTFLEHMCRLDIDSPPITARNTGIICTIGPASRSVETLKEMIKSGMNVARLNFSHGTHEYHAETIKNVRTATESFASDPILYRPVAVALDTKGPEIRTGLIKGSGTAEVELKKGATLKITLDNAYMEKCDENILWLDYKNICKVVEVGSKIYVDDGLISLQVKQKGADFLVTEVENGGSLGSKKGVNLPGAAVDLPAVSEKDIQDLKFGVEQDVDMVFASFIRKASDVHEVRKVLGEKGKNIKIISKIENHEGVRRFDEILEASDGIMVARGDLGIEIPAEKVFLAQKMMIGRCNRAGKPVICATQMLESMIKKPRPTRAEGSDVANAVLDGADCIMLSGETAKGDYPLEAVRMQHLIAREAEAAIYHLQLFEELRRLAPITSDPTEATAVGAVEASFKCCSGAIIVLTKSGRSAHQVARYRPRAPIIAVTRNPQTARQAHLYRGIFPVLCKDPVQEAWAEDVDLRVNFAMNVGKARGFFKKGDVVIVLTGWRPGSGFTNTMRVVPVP

[3] = test system: A-375; assay: Antiproliferative activity against human A375 cells assessed as reduction in cell growth incubated for 72 hrs by CellTiter-Glo assay; assay type: functional, cell-based; details: A-375, 72 h
Procedure, shortened: (§2)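 Cells (H1299 in RPMI 1640; HCT116 and A375 in DMEM; 10% FBS, 37 °C, 5% CO2) plated at 2000 per well, left 24 h, then exposed to ten concentrations or DMSO for 72 h. CellTiter-Glo added, 30 min at room temperature in dark, luminescence read. IC50 fitted from triplicate experiments.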

[4] = test system: HCT-116; assay: Antiproliferative activity against human HCT116 cells assessed as reduction in cell growth incubated for 72 hrs by CellTiter-Glo assay; assay type: functional, cell-based; details: HCT-116, 72 h; procedure, shortened: as §2
[5] = test system: NCI-H1299; assay: Antiproliferative activity against human H1299 cells assessed as reduction in cell growth incubated for 72 hrs by CellTiter-Glo assay; assay type: functional, cell-based; details: NCI-H1299, 72 h; procedure, shortened: as §2
[6] = biological target: Serine/threonine-protein kinase B-raf (Homo sapiens) (UniProt P15056); assay: Inhibition of B-raf (unknown origin) at 10 uM
Chain of Serine/threonine-protein kinase B-raf (Homo sapiens) (P15056 whole entry): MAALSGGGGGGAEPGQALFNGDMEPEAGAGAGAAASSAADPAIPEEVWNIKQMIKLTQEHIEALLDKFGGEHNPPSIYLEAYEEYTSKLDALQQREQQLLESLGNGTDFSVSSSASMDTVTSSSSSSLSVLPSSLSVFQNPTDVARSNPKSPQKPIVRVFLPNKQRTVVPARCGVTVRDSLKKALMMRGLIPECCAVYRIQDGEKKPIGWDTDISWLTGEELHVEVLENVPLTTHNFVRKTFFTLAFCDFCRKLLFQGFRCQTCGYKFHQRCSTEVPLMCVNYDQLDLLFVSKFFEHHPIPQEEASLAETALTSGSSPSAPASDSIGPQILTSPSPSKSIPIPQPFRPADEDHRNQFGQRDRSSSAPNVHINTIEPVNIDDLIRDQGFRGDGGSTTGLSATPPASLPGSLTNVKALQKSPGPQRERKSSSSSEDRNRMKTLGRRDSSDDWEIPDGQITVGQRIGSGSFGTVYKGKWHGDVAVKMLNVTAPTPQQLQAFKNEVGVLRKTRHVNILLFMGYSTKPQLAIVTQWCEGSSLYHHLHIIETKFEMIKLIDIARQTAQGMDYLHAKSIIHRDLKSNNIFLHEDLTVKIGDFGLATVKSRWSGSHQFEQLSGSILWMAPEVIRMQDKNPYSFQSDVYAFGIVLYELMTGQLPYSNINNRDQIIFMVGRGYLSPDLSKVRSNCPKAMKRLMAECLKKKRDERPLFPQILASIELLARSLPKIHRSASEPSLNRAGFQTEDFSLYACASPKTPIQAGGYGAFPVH
Procedure, shortened: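 B-raf tested by single-point binding at 10 μM.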

[7] = test system: A-375; assay: Anti-migration activity against human A375 cells assessed as inhibition of cell migration distance incubated for 24 hrs; assay type: functional, cell-based
Procedure, shortened: (§3)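 A375 cells seeded at 60% per well, grown 24 h, then given six concentrations or DMSO. Migration speed and accumulated distance tracked in real time by live-cell high content imaging (Operetta) over 24 h. Data from triplicate experiments.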

[8] = test system: A-375; assay: Induction of apoptosis in human A375 cells assessed as late apoptotic cells level at 1 uM incubated for 24 hrs by AnnexinV-FITC/propidium iodide staining-based flow cytometric analysis (reference value: 6.64%); assay type: functional
Procedure, shortened: (§4)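 A375 cells seeded at 6×10^5 per well, grown 24 h, then given fresh medium with compound for 24 h. Harvested by trypsinization, washed twice in ice-cold PBS, stained with Annexin V-FITC/PI and analysed by flow cytometry. Annexin V+/PI− scored early, Annexin V+/PI+ late apoptotic, double-negative live.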

[9] = test system: A-375; assay: Anti-migration activity against human A375 cells assessed as inhibition of cell migration speed incubated for 24 hrs; assay type: functional, cell-based; procedure, shortened: as §3
[10] = species on record: Homo sapiens; assay: Inhibition of nuclear translocation of PKM2 in human A375 cells assessed as retardation of in nuclear accumulation of PKM2 at 1 to 4 uM incubated for 24 hrs by Hoechst staining-based immunofluorescent microscopic analysis; assay type: cell-based
Procedure, shortened: (§5)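 A375 cells seeded at 60% per well, grown 24 h at 37 °C, then treated with three concentrations, DMSO or NZT for 24 h (12 h in a separate run). Fixed 10 min in 3% PFA/0.1% glutaraldehyde, blocked overnight at 4 °C (3% BSA, 0.2% Triton X-100), stained with rabbit anti-PKM2 2 h, then secondary plus Hoechst 33258 1 h. Imaged on Operetta high content system; cytoplasmic fluorescence intensity quantified.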

[11] = test system: A-375; assay: Induction of apoptosis in human A375 cells assessed as early apoptotic cells level at 1 uM incubated for 24 hrs by AnnexinV-FITC/propidium iodide staining-based flow cytometric analysis (reference value: 2.89%); assay type: functional; procedure, shortened: as §4
[12] = test system: A-375; assay: Inhibition of nuclear translocation of PKM2 in human A375 cells assessed as cell death of PKM2 at 4 uM incubated for 24 hrs by Hoechst staining-based fluorescent microscopic analysis; assay type: functional
[13] = Cytotoxicity against human HELF cells assessed as reduction in cell viability incubated for 72 hrs by CellTiter-Glo assay; assay type: cell-based
[14] = test system: A-375; assay: Induction of apoptosis in human A375 cells assessed as necrotic cells level at 2 uM incubated for 24 hrs by AnnexinV-FITC/propidium iodide staining-based flow cytometric analysis (reference value: 0.96%); assay type: functional; procedure, shortened: as §4
[15] = test system: A-375; assay: Cytotoxicity in human A375 cells assessed as reduction in cel viability at 4 uM incubated for 24 hrs; assay type: functional, cell-based
[16] = Cytotoxicity against mouse C2C12 cells assessed as reduction in cell viability at 20 uM incubated for 72 hrs by CellTiter-Glo assay relative to control; assay type: cell-based; details: read-out: INH
[17] = test system: A-375; assay: Induction of apoptosis in human A375 cells assessed as viable cells level at 2 uM incubated for 24 hrs by AnnexinV-FITC/propidium iodide staining-based flow cytometric analysis (reference value: 89.51%); assay type: functional; procedure, shortened: as §4
[18] = test system: A-375; assay: Induction of apoptosis in human A375 cells assessed as viable cells level at 1 uM incubated for 24 hrs by AnnexinV-FITC/propidium iodide staining-based flow cytometric analysis (reference value: 89.51%); assay type: functional; procedure, shortened: as §4
[19] = test system: A-375; assay: Induction of apoptosis in human A375 cells assessed as early apoptotic cells level at 4 uM incubated for 24 hrs by AnnexinV-FITC/propidium iodide staining-based flow cytometric analysis (reference value: 2.89%); assay type: functional; procedure, shortened: as §4
[20] = biological target: T1, Pyruvate kinase PKM; assay: Inhibition of nuclear translocation of PKM2 in human A375 cells assessed as retardation of in nuclear accumulation of PKM2 at 1 to 4 uM incubated for 12 hrs by Hoechst staining-based immunofluorescent microscopic analysis; assay type: cell-based; procedure, shortened: as §5
Target sequence in this assay (P14618 2-531 limits assumed): as the sequence (P14618 2-531 limits assumed) above

[21] = Cytotoxicity against human HELF cells assessed as reduction in cell viability at 20 uM incubated for 72 hrs by CellTiter-Glo assay relative to control; assay type: cell-based; details: read-out: INH
[22] = test system: A-375; assay: Induction of apoptosis in human A375 cells assessed as viable cells level at 4 uM incubated for 24 hrs by AnnexinV-FITC/propidium iodide staining-based flow cytometric analysis (reference value: 89.51%); assay type: functional; procedure, shortened: as §4
[23] = test system: A-375; assay: Induction of apoptosis in human A375 cells assessed as late apoptotic cells level at 2 uM incubated for 24 hrs by AnnexinV-FITC/propidium iodide staining-based flow cytometric analysis (reference value: 6.64%); assay type: functional; procedure, shortened: as §4
[24] = test system: A-375; assay: Induction of autophagy in human A375 cells assessed as increase inLC3B spot area at 1 to 4 uM incubated for 24 hrs by immunoflourescence assay; assay type: functional, cell-based
Procedure, shortened: (§6)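 A375 cells seeded at 60% per well, then treated with compound or DMSO for 24 h. Fixed in 3% PFA/0.1% glutaraldehyde, blocked overnight at 4 °C, immunostained with rabbit anti-LC3B plus Hoechst 33258. High content imaging quantified cytoplasmic LC3B intensity and LC3B spot area.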

[25] = test system: A-375; assay: Induction of apoptosis in human A375 cells assessed as early apoptotic cells level at 2 uM incubated for 24 hrs by AnnexinV-FITC/propidium iodide staining-based flow cytometric analysis (reference value: 2.89%); assay type: functional; procedure, shortened: as §4
[26] = test system: A-375; assay: Antitumor activity in human A375 cells xenografted in BALB/C mouse assessed as reduction in tumor volume at 50 mg/kg, po bid for 14 days measured on day 22; assay type: functional, organism-based
Procedure, shortened: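 Male BALB/c athymic nude mice, six weeks old, 18–20 g, inoculated subcutaneously with A375 cells (5×10^7 cells/mL in DMEM, 0.2 mL). At 100–300 mm³ (7 days), randomized, n = 6 per group, dosed orally bid for 14 days; vehicle 0.5% CMCNa. Tumor volume ((width)²×length/2) and body weight measured 2–3 times weekly; tumors excised and weighed at day 22.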

[27] = test system: C2C12; assay: Cytotoxicity against mouse C2C12 cells assessed as reduction in cell viability incubated for 72 hrs by CellTiter-Glo assay; assay type: cell-based; details: C2C12, 72 h
[28] = test system: A-375; assay: Induction of apoptosis in human A375 cells assessed as apoptotic cells at 1 to 4 uM incubated for 24 hrs by AnnexinV-FITC/propidium iodide staining-based flow cytometric analysis relative to control; assay type: functional, cell-based; procedure, shortened: as §4
[29] = Toxicity in BALB/C mouse xenografted with human A375 cells assessed as reduction in body weight at 50 mg/kg, po bid for 14 days measured on day 22; details: in vivo, 336 h
[30] = test system: A-375; assay: Induction of apoptosis in human A375 cells assessed as necrotic cells level at 4 uM incubated for 24 hrs by AnnexinV-FITC/propidium iodide staining-based flow cytometric analysis (reference value: 0.96%); assay type: functional; procedure, shortened: as §4
[31] = test system: A-375; assay: Induction of apoptosis in human A375 cells assessed as necrotic cells level at 1 uM incubated for 24 hrs by AnnexinV-FITC/propidium iodide staining-based flow cytometric analysis (reference value: 0.96%); assay type: functional; procedure, shortened: as §4
[32] = test system: A-375; assay: Induction of autophagy in human A375 cells assessed as increase in LC3-1 to LC3-2 transition at 1 to 4 uM incubated for 24 hrs by immunoflourescence assay; assay type: functional, cell-based; procedure, shortened: as §6
[33] = test system: A-375; assay: Induction of apoptosis in human A375 cells assessed as late apoptotic cells level at 4 uM incubated for 24 hrs by AnnexinV-FITC/propidium iodide staining-based flow cytometric analysis (reference value: 6.64%); assay type: functional; procedure, shortened: as §4

In the case of `C#Cc1ccnc2[nH]cc(C(=O)CCSC(=S)NCc3cccnc3)c12`, the %max [1] was 24% and the AC50 ([2]; read-out: AC50) was over 20 µM.

For `Cc1ccc2c(C(=O)CCSC(=S)NCc3cccnc3)c[nH]c2n1`, the “%max” value [1] was “inactive” and the AC50 [2] was “Not Active”.

For `O=C(CCSC(=S)NCc1cccnc1)c1c(-c2ccccc2)nn2ncccc12`, the %max [1] was 148%, the pIC50 [3] was 5.56 and the AC50 ([2]; read-out: AC50) was 0.45 µM. For the same compound, the pIC50 [4] was 5.04 and the pIC50 [5] was under 5.00.

For `O=C(CCSC(=S)NCc1cccnc1)c1c[nH]c2nc(Cl)ccc12`, the “%max” value [1] was “inactive” and the AC50 [2] was “Not Active”.

For `O=C(CCSC(=S)NCc1cccnc1)c1c[nH]c2ncccc12`, the %max [1] was 113%, the pIC50 [3] was 5.99 and the pIC50 [4] was 5.51. The pIC50 [5] was 5.43.

`O=C(CCSC(=S)NCc1cccnc1)c1cn(C2CC2)c2ncccc12` showed a %max [1] of 42%, a pIC50 [3] of 6.68 and an AC50 ([2]; read-out: AC50) of 4.56 µM. It also gave a pIC50 [4] of 6.08 and a pIC50 [5] of 5.02.

Work on `Cn1cc(C(=O)CCSC(=S)NCc2cccnc2)c2cccnc21` yielded a %max [1] of 114%, a pIC50 [3] of 6.54 and an AC50 ([2]; read-out: AC50) of 4.35 µM. It also gave a pIC50 [4] of 6.03 and a pIC50 [5] of 5.68.

Work on `O=C(CCSC(=S)NCc1cccnc1)c1cn(-c2ccccc2)c2ncccc12` yielded a %max [1] of 77%, a pIC50 [3] of 5.41 and an AC50 ([2]; read-out: AC50) of 2.5 µM. For the same compound, the pIC50 [4] was 5.27 and the pIC50 [5] was 5.00.

In the case of `O=C(CCSC(=S)NCc1cccnc1)c1cn(CC(F)F)c2ncccc12`, the %max [1] was 149%, the inhibition [6] was 41% and the Activity [7] was “Dose-dependent effect”. For the same compound, the pIC50 [3] was 6.55, the Activity [8] was 8.09% and the Activity [9] was “Dose-dependent effect”. The inhibition [10] was “Dose-dependent effect”, the Activity [11] was 3.95% and the inhibition [12] was “Active”. It also gave an AC50 ([2]; read-out: AC50) of 2.67 µM, a pIC50 [4] of 6.15 and a pIC50 [13] of under 4.70. For the same compound, the Activity [14] was 2.11%, the Activity [15] was “Active” and the cytotoxicity at 72 h, 20 µM [16] was 46%. It also gave an Activity [17] of 76.9%, an Activity [18] of 86.39% and an Activity [19] of 18.55%. The Activity [20] was “Active”, the cytotoxicity at 72 h, 20 µM [21] was 10% and the Activity [22] was 67.24%. The Activity [23] was 6.98%, the Activity [24] was “Dose-dependent effect” and the Activity [25] was 14.01%. The Activity [26] was “Active”, the pIC50 [27] was under 4.70 and the Activity [28] was “Dose-dependent effect”. For the same compound, the Activity [29] was “Non-Toxic”, the Activity [30] was 4.45% and the pIC50 [5] was 5.64. For the same compound, the Activity [31] was 1.57%, the Activity [32] was “Dose-dependent effect” and the Activity [33] was 9.76%.
